In the EternaBench riboswitch data:

System: MS2 coat protein
Assay: apparent Kd, MS2 coat protein; higher = weaker binding; RNA-MaP array; FMN 200 µM where present
How it was run: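 The titrant was SNAP-549-labelled MS2 coat protein, run from 0.7 or 1.5 nM in doubling steps to 3 µM. It was applied to designs transcribed by stalled E. coli RNA polymerase on Illumina sequencing-chip clusters, without ligand first and then with constant ligand, in 100 mM Tris-HCl pH 7.5, 80 mM KCl, 4 mM MgCl2, BSA, DTT, yeast tRNA and Tween-20. The apparent Kd is the median of filtered per-cluster binding-curve fits, with green signal normalised to red-channel RNA signal and control-cluster median Fmax.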

[1] = designed as: OFF switch for flavin mononucleotide, no ligand
[2] = ligand present: flavin mononucleotide, designed as: OFF switch for flavin mononucleotide
[3] = designed as: ON switch for flavin mononucleotide, no ligand
[4] = ligand present: flavin mononucleotide, designed as: ON switch for flavin mononucleotide

| Sequence | apparent Kd [1] [nM] | apparent Kd [2] [nM] | apparent Kd [3] [nM] | apparent Kd [4] [nM] |
| --- | --- | --- | --- | --- |
| AGAUGGUGAUGUUAUCUUCGUCGGACAUGAGGAUCACCCAUGUAGGAUAUGCUACUAAAAUAGUAGCAGAAGGACAUGUAUCUU | 104 | 1030 | – | – |
| AGAUUGCAUGAGGAUAUCGUAUUAGAUAUAAUGCGAGAAGGCAUGACAUGAGGAUCACCCAUGUAGUGUGGGUU | 55.9 | 40.2 | – | – |
| AGAUUUGUACAUGAGGAUCACCCAUGUUAAUAGGUGGUUGUCAGAAGGCAUUAAUAGAGAUUUAAUGAGGAUAUGAAUUUACAA | – | – | 1420 | 1040 |
| AGAUUUGUACAUGAGGAUCACCCAUGUUAAUAGGUGUUUGUCAGAAGGCAUUAAUAGAGAUUUAAUGAGGAUAUGAAGUUACAA | – | – | 70.3 | 46.3 |
| AGCAGAACGUCAGGAUAUGUGGGUACUUUAGUCACAUGAGGAUCACCCAUGUAGGACUGCGAUCAACAGAAGGGACAAUUAGCA | – | – | 279 | 16.2 |
| AGCAUGCUAGGAUAUACGAAACAUUAGGGUUCUUUGUAUAAACAUGAGGAUCACCCAUGUAGAAGGAGCGUGCA | 46.1 | 169 | – | – |
| AGCCAAGCAGGAUAUGCACGUAAUAACAUGAGGAUCACCCAUGUGACCGAUUUAUGUUCUGCAGAAGGGCUUGGAA | 60.3 | 63.5 | – | – |
| AGCGAACAGGCUAACAUGAGGAUCACCCAUGUGGACUCAUGGUAGGAUAUCGGGAAGGAGGAAACCGAGAAGGGCCGGUGAGCA | – | – | 69.8 | 80.9 |
| AGCGCUACGGAAUCAAGGGCAGGCAGAAGGAGCACAUGAGGAUCACCCAUGUGAUCCAGGGAUGGCUAGGAUAUGCGCGCCACG | 26.4 | 26.5 | – | – |
| AGCGGUGCAGGAUAUGGCCGAUCCCACAUGAGGAUCACCCAUGUAAAUAAAAUAAGAUCUCCAGAAGGGCAUCGCA | 30.4 | 15.6 | – | – |
| AGCGUACAUGUUAGGAUAUGCUGUAGGAAUACUCAGCAGAAGGAACAUGAGGAUCACCCAUGUUUGUCCGUUCU | 14.5 | 23.9 | – | – |
| AGCGUGUAAGGAUAUACGUCGGAUAGCGAAUGCUGUCCGUAGUAGAAGGUACAUGAGGAUCACCCAUGUGUCCA | 25.1 | 94.1 | – | – |
| AGCUACGUUUCGUAGCAGCUAGGUGAGGAUAUCCUUAACAUGAGGAUCACCCAUGUAUAGCCAUGGGAGAAGGCGCCUAGAAAG | – | – | 723 | 55.3 |
| AGCUACGUUUCGUAGCAGUGUCAUCGAGAAGGCCUCAUUACAUGAGGAUCACCCAUGUGAGCAUGGGAGGAUAUCGAUGAUACA | – | – | 406 | 129 |
| AGCUACGUUUCGUAGCAGUGUCAUCGAGAAGGCUCAUAAACAUGAGGAUCACCCAUGUAUUCAUGGGAGGAUAUCGAUGAUACA | – | – | 32.2 | 6.04 |
| AGCUAGUCAGGAUAUACGAACACGUCAAAAGACUUGAAGGGACAUGAGGAUCACCCAUGUAGAAGGGACUAGCA | 35.1 | 123 | – | – |
| AGCUAGUCAGGAUAUACGUACAUGUCAUUAGACGUGAAGGGACAUGAGGAUCACCCAUGUAGAAGGGACUAGCU | 37.6 | 139 | – | – |
| AGCUAGUCAGGAUAUGCGAACAUGUCAAAAGACGUGAAGGGACAUGAGGAUCACCCAUGUAGAAGGGACUAGCA | 31.8 | 35.9 | – | – |
| AGCUGUGGCAGAGGAUAUACUACUAUAAUCCAUUGCAAAUAGCGAUGGACAUGAGGAUCACCCAUGUAGAAGGCUGUCACAGCA | 45.6 | 176 | – | – |
| AGCUGUGGCCGAGGAUAUCUAUCUCCAAUAACCGAAAUAUAAUCGGACAUGAGGAUCACCCAUGUAGAGAAGGCGGUCUCAGCA | 20.7 | 36 | – | – |
| AGCUGUGGCCGAGGAUAUCUGUUCCAUAUAACCGAAAUAUAAUCGGACAUGAGGAUCACCCAUGUAGAGAAGGCGGUCUCAGCA | 22.7 | 24.8 | – | – |
| AGCUUGAGAGGAUAUACUUGAGUGAUAAAAGUCUGAUAACUACAUGAGGAUCACCCAUGUAGAAGGCUCUAGCA | 18.3 | 47.8 | – | – |
| AGGAAACAUGAGGAUCACCCAUGUAAAAAAGUGGGAGGAUAUACUAGAAGAAACAAAAUAGUAGAAGGCCUAAAAA | – | – | 47.3 | 24.9 |
| AGGAGAAAUGUAGGAUAUGGGCGGGCAUAUGGGCAAAGCGCAUAUGCCCGCCCAGAAGGACAUGAGGAUCACCCAUGUUUCCCU | 13.2 | 11.1 | – | – |
| AGGAGACAUGAGGAUCACCCAUGUGCACGUGGAGGAGGAUAUGCUAGUAGAAGAUAGAAAGCAGAAGGCCUAAGAA | – | – | 69.2 | 80.5 |
| AGGAGACAUGAGGAUCACCCAUGUGCACGUGGAGGAGGAUAUGCUAGUAGAAGAUAGAAUGCAGAAGGCCUAAGAA | – | – | 72.9 | 84.8 |
| AGGAGGUUAGGAUAUGCUGCUCGUCACUUGCGUGAUGAGUAGCAGAAGGGACAUGAGGAUCACCCAUGUAAAAA | 48.5 | 28.1 | – | – |
| AGGAGUAAAGGGAAUAACAUGAGGAUCACCCAUGUAUGGGAGAGAAGGCAGAUCGGAGGACGAUCUGAGGAUAUUUAAACUCUA | – | – | 72.5 | 16.8 |

| Sequence | apparent Kd [1] [nM] | apparent Kd [2] [nM] | apparent Kd [3] [nM] | apparent Kd [4] [nM] |
| --- | --- | --- | --- | --- |
| AGGAGUAAAGGGAAUAACAUGAGGAUCACCCAUGUAUGGGAGAGAAGGCAGAUUGGAGGACGAUCUGAGGAUAUUUAAACUCUA | – | – | 53.5 | 20.1 |
| AGGAUACACCAGAAGGACAUGAGGAUCACCCAUGUAGGAUAUGGGUACGCCGACAUUAGUCUGCUCUCGGUAGACUUUCCUGAU | – | – | 75.1 | 10.4 |
| AGGAUCCUAUCAAGACAAAUGUACAUGAGGAUCACCCAUGUGCAGGAUAUAGCUAGUUACGGUGGCUAGAAGGGCACACCAAAA | 6.72 | 14.3 | – | – |
| AGGCCGCUACGCCGGCUUCACGCACAGGAUAUGCAGUUACAUGAGGAUCACCCAUGUGGCCAUGUGCAGAAGGGUGGUUCGUUA | – | – | 109 | 24.5 |
| AGGGAGUGAGGAUAUGCUGCUCGUCACUUGCGUGAUGAGUAGCAGAAGGUACAUGAGGAUCACCCAUGUAAAAA | 28.4 | 19 | – | – |
| AGGUAACAUGAGGAUCACCCAUGUACCAAUAAUGCAGGAUAUCGACACGAAAAUACGUGUCGAGAAGGGCAUGAAA | – | – | 14.1 | 16.4 |
| AGGUAACAUGAGGAUCACCCAUGUCAGGAUAUCAGUAAGAUGAGUAUAGAAGAGAGUAUGAGAAGGGACUAUAU | 31 | 25.6 | – | – |
| AGUAACAGAGGAUAUACUGUUUUAUGUGUUUAUUAUUUUGAACAUGAGGAUCACCCAUGUAGAAGGCUGAAUAA | – | 21.9 | – | – |
| AGUAACAGAGGAUAUACUGUUUUAUGUGUUUGUUAUUUUAAACAUGAGGAUCACCCAUGUAGAAGGCUGAAUGA | 27.1 | 25.3 | – | – |
| AGUAACAUGCUCAACAUGAGGAUCACCCAUGUACUCUCUUGUAAGGAUAUACAAUCGUAUUGAUAGUAGAAGGUACCAAUUAAG | – | – | 52.7 | 51.9 |
| AGUAAGAUGCAGAAGGUGUCAGCGAGAGCUACGACAUGAGGAUCACCCAUGUACUAGUGAGAGUACGAGGAUAUGCAUCUUACA | – | – | 37.3 | 13.9 |
| AGUAAGAUGCAGAAGGUGUUAGCUAGAGCUACGACAUGAGGAUCACCCAUGUACUAGAAACAGUACAAGGAUAUGCAUCUUACU | – | – | 18.4 | 6.43 |
| AGUAGAUCAGGAUAUACGUGAAAGGUCAAAGUGUCCCUACUACAUGAGGAUCACCCAUGUAGAAGGGAUCUACA | 13.4 | 14.6 | – | – |
| AGUAUGUACGCAGGAUAUACAUGAGGAUCACCCAUGUGGAACAGUGUAGUGCUAGUUGAUCCUCAGUAGAAGGGCGGUCGAAUA | 62.5 | 91.6 | – | – |
| AGUCAUACAGGAUAUACAUGAGGAUCACCCAUGUAAAUCCUAAAAAGAAAAACCUCUUGUAGAAGGGUAUGACA | 14.3 | 16.3 | – | – |
| AGUCGGAGCAGAGGAUAUACAUGAGGAUCACCCAUGUAAAUGGAAUAAGACUGGAAACAGUCAAUGUAGAAGGCUGCUCCGACA | 68.5 | 673 | – | – |
| AGUCGGAGCAGAGGAUAUACAUGAGGAUCACCCAUGUAAUAAAGUGAAGCCUGGAAACAGGCAAUGUAGAAGGCUGCUCCGACA | 28.1 | 232 | – | – |
| AGUCGGAGCAGAGGAUAUACAUGAGGAUCACCCAUGUAAUAUGAUCUAGCCUGGAAACAGGCAAUGUAGAAGGCUGCUCCGACA | 90.3 | 709 | – | – |
| AGUCGGAGCAGAGGAUAUUACAUGAGGAUCACCCAUGUGGAAGAACCAAGCUGGAAACAGCAAUGUAAGAAGGCUGCUCCGACA | 918 | 430 | – | – |
| AGUCUGUGGCAACUAUCCUCACAUGAGGAUCACCCAUGUAGGGAGGAUAUGCAUUUAAAGAAGUGGCAGAAGGCCCUACACGGA | 83.2 | 32.1 | – | – |
| AGUGACUACGUAGGAUAUUAAUUCAUGGACUACAUGAGGAUCACCCAUGUUUAUUUAACAUCAGCUGAGAAGGACGUGGUCACA | – | – | 28.1 | 10.6 |
| AGUGGCUACACAGGAUAUCCCAGCCUCUUGGUGGGAGAAGGGUGAGGUCAGAGACAUGAGGAUCACCCAUGUCUUACAGGAGGA | – | – | 15.8 | 8.33 |
| AGUGUCAUCGAGAAGGCCUCAACAUGAGGAUCACCCAUGUUGCAAAAUGGGAGGAUAUCGCGCGUUCUAAAACGUUUCGUAGCA | – | – | 54.1 | 18 |
| AGUGUCAUCGAGAAGGCCUCAUUAACAUGAGGAUCACCCAUGUAAUAUGGGAGGAUAUCGAUGAUACAGCUACGUUUCGUAGCA | – | – | 216 | 55.2 |
| AGUGUUGGAGGAUAUACAUGAGGAUCACCCAUGUACAUCACACAGUAUAUGAAACCAUGUAGAAGGCCAAUACA | 55.8 | 73.8 | – | – |
| AGUUAAUAUCGAGGAUAUCUCAUGAAUACAUGAGGAUCACCCAUGUGAAUGGGAGAAGGCGAUAUUAACAGCAUGUUACAUGCA | – | – | 12.6 | 6.52 |
| AGUUACAUACUCAACAUGAGGAUCACCCAUGUACUCUCUUGUAAGGAUAUACAUUCGUAUUGAAAGUAGAAGGUACUAAUUAUG | – | – | 89.1 | 77.3 |
